Measurements as given in ChEMBL document CHEMBL1124992, “(Pyrimidinyloxy)acetic acids and pyrimidineacetic acids as a novel class of aldose reductase inhibitors” (J Med Chem, 1990).

What was measured:
Rattus norvegicus [1] = test: In vivo inhibition of polyol accumulation in galactosemic rat nerve at dose 112 mg/kg administered perorally; format: functional; conditions: route oral
Method in brief: (§1)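 Rats received a diet of 20% galactose for 4 days, with compound mixed into the diet. Galactitol was measured in trichloroacetic acid extracts of lens, sciatic nerve and diaphragm by a modified Kraml–Cosyns method. Values are % reduction versus galactosemic controls, compared by Dunnett's multiple comparison.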

Rattus norvegicus [2] = test: In vivo inhibition of polyol accumulation in galactosemic rat diaphragm at dose 112 mg/kg administered perorally; format: functional; conditions: route oral; method in brief: as §1
[3] = molecular target: Aldo-keto reductase family 1 member B1 (Bos taurus) (UniProt P16116); test: In vitro inhibition of aldose reductase from the partially purified bovine lens at 10e-6 M concentration
Method in brief: (§2)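 Bovine lens aldose reductase, partially purified, assayed spectrophotometrically following Hayman and Kinoshita. Each compound was tested at three concentrations, routinely in duplicate.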

[4] = molecular target: Aldo-keto reductase family 1 member B1 (Bos taurus) (UniProt P16116); test: In vitro inhibition of aldose reductase from the partially purified bovine lens at 10e-5 M concentration; method in brief: as §2
[5] = molecular target: Aldo-keto reductase family 1 member B1 (Bos taurus) (UniProt P16116); test: In vitro inhibition of aldose reductase from the partially purified bovine lens at 10e-7 M concentration; method in brief: as §2
Rattus norvegicus [6] = test: In vivo inhibition of polyol accumulation in galactosemic rat diaphragm at dose 90 mg/kg administered perorally; format: functional; conditions: route oral; method in brief: as §1
Rattus norvegicus [7] = test: In vivo inhibition of polyol accumulation in galactosemic rat nerve at dose 90 mg/kg administered perorally; format: functional; conditions: route oral; method in brief: as §1
Rattus norvegicus [8] = test: In vivo inhibition of polyol accumulation in galactosemic rat diaphragm at dose 102 mg/kg administered perorally; format: functional; conditions: route oral; method in brief: as §1
Rattus norvegicus [9] = test: In vivo inhibition of polyol accumulation in galactosemic rat diaphragm at dose 135 mg/kg administered perorally; format: functional; conditions: route oral; method in brief: as §1
Rattus norvegicus [10] = test: In vivo inhibition of polyol accumulation in galactosemic rat diaphragm at dose 96 mg/kg administered perorally; format: functional; conditions: route oral; method in brief: as §1
Rattus norvegicus [11] = test: In vivo inhibition of polyol accumulation in galactosemic rat nerve at dose 151 mg/kg administered perorally; format: functional; conditions: route oral; method in brief: as §1
Rattus norvegicus [12] = test: In vivo inhibition of polyol accumulation in galactosemic rat diaphragm at dose 105 mg/kg administered perorally; format: functional; conditions: route oral; method in brief: as §1
Rattus norvegicus [13] = test: In vivo inhibition of polyol accumulation in galactosemic rat nerve at dose 105 mg/kg administered perorally; format: functional; conditions: route oral; method in brief: as §1
Rattus norvegicus [14] = test: In vivo inhibition of polyol accumulation in galactosemic rat nerve at dose 97 mg/kg administered perorally; format: functional; conditions: route oral; method in brief: as §1
Rattus norvegicus [15] = test: In vivo inhibition of polyol accumulation in galactosemic rat diaphragm at dose 97 mg/kg administered perorally; format: functional; conditions: route oral; method in brief: as §1
Rattus norvegicus [16] = test: In vivo inhibition of polyol accumulation in galactosemic rat nerve at dose 93 mg/kg administered perorally; format: functional; conditions: route oral; method in brief: as §1
Rattus norvegicus [17] = test: In vivo inhibition of polyol accumulation in galactosemic rat lens at dose 93 mg/kg administered perorally; format: functional, Lens of camera-type eye; conditions: route oral; method in brief: as §1
Rattus norvegicus [18] = test: In vivo inhibition of polyol accumulation in galactosemic rats lens; format: functional; conditions: Lens of camera-type eye, read-out: ID50 (the source's name)
Rattus norvegicus [19] = test: In vivo inhibition of polyol accumulation in galactosemic rats nerve; format: functional; conditions: read-out: ID50 (the source's name)
Rattus norvegicus [20] = test: In vivo inhibition of polyol accumulation in galactosemic rat nerve at dose 6 mg/kg administered perorally; format: functional; conditions: route oral; method in brief: as §1
Rattus norvegicus [21] = test: In vivo inhibition of polyol accumulation in galactosemic rats diaphragm; format: functional; conditions: read-out: ID50 (the source's name)
Rattus norvegicus [22] = test: In vivo inhibition of polyol accumulation in galactosemic rat diaphragm at dose 6 mg/kg administered perorally; format: functional; conditions: route oral; method in brief: as §1
Rattus norvegicus [23] = test: In vivo inhibition of polyol accumulation in galactosemic rat nerve at dose 99 mg/kg administered perorally; format: functional; conditions: route oral; method in brief: as §1
Rattus norvegicus [24] = test: In vivo inhibition of polyol accumulation in galactosemic rat diaphragm at dose 99 mg/kg administered perorally; format: functional; conditions: route oral; method in brief: as §1
Rattus norvegicus [25] = test: In vivo inhibition of polyol accumulation in galactosemic rat diaphragm at dose 83 mg/kg administered perorally; format: functional; conditions: route oral; method in brief: as §1
Rattus norvegicus [26] = test: In vivo inhibition of polyol accumulation in galactosemic rat nerve at dose 83 mg/kg administered perorally; format: functional; conditions: route oral; method in brief: as §1
Rattus norvegicus [27] = test: In vivo inhibition of polyol accumulation in galactosemic rat nerve at dose 78 mg/kg administered perorally; format: functional; conditions: route oral; method in brief: as §1
Rattus norvegicus [28] = test: In vivo inhibition of polyol accumulation in galactosemic rat nerve at dose 82 mg/kg administered perorally; format: functional; conditions: route oral; method in brief: as §1
Rattus norvegicus [29] = test: In vivo inhibition of polyol accumulation in galactosemic rat diaphragm at dose 82 mg/kg administered perorally; format: functional; conditions: route oral; method in brief: as §1

SMILES | inhibition [3] [%] | inhibition [4] [%] | inhibition [5] [%] | further results
CCCCCCSc1nc(C(C)(C)C)nc(OCC(=O)O)c1C#N |  |  |  | Reduction (Rattus norvegicus [1]): 43%; Reduction (Rattus norvegicus [2]): 60%
CSc1nc(C2CCCCC2)n(CC(=O)O)c(=O)c1C#N |  | 98 | 89 | Reduction (Rattus norvegicus [6]): 42%; Reduction (Rattus norvegicus [7]): 47%
CSc1nc(C)nc(OCC(=O)O)c1C#N | 84 | 90 | 55 | 
CC(C)(C)c1nc(OCC(=O)O)c(C#N)c(SCc2ccc(Br)cc2)n1 | 95 | 95 | 95 | Reduction (Rattus norvegicus [9]): 58%
CC(C)Sc1nc(C(C)C)n(CC(=O)O)c(=O)c1C#N | 97 | 96 | 91 | 
N#Cc1c(Cc2cccc3ccccc23)nc(-c2cccc3c(Br)cccc23)n(CC(=O)O)c1=O | 85 | 93 | 46 | Reduction (Rattus norvegicus [11]): 30%
CC(C)(C)c1nc(OCC(=O)O)c(C#N)c(SCC2CCCCC2)n1 | 96 | 97 | 88 | Reduction (Rattus norvegicus [12]): 60%; Reduction (Rattus norvegicus [13]): 70%
CSc1nc(C(C)(C)C)nc(OCC(=O)O)c1C(N)=O | 42 | 81 | 10 | 
N#Cc1c(SCc2ccc(Br)cc2F)nc(C2CCCCC2)n(CC(=O)O)c1=O |  | 96 | 92 | Reduction (Rattus norvegicus [16]): 50%; Reduction (Rattus norvegicus [17]): 15%
CSc1nc(C2CCCCC2)n(CC(=O)O)c(=O)c1S(=O)(=O)c1ccccc1 | 0 | 3 |  | 
COc1ccc2c(C(=S)N(C)CC(=O)O)cccc2c1C(F)(F)F [TOLRESTAT] |  |  |  | ED50 (Rattus norvegicus [18]): 178 mg/kg; ED50 (Rattus norvegicus [19]): 8 mg/kg; Reduction (Rattus norvegicus [20]): 53%; ED50 (Rattus norvegicus [21]): 1.5 mg/kg; Reduction (Rattus norvegicus [22]): 90%
CC(C)(C)c1nc(OCC(=O)O)c(C#N)c(SCc2ccc(Br)cc2F)n1 | 93 | 98 | 93 | Reduction (Rattus norvegicus [23]): 28%; Reduction (Rattus norvegicus [24]): 47%
COC(=O)c1c(SC)nc(C2CCCCC2)n(CC(=O)O)c1=O | 1 | 5 |  | 
CSc1nc(C(C)(C)C)nc(OCC(=O)O)c1C#N | 88 | 89 | 82 | Reduction (Rattus norvegicus [25]): 32%; Reduction (Rattus norvegicus [26]): 35%
COC(=O)c1c(OCC(=O)O)nc(C(C)(C)C)nc1SC | 2 | 13 |  | 
CSc1nc(C(C)C)nc(OCC(=O)O)c1C#N | 97 | 98 | 88 | Reduction (Rattus norvegicus [27]): 37%
CSc1nc(CC(C)(C)C)nc(OCC(=O)O)c1C#N | 96 | 95 | 85 | 
CC(C)Sc1nc(C(C)(C)C)nc(OCC(=O)O)c1C#N | 91 | 92 | 89 | Reduction (Rattus norvegicus [28]): 37%; Reduction (Rattus norvegicus [29]): 19%

Now from value to molecule, other results behind:

inhibition [3] [%] | inhibition [4] [%] | inhibition [5] [%] | SMILES | further results
90 | 96 | 76 | Cc1nc(NCc2ccccc2)c(C#N)c(=O)n1CC(=O)O | 
98 | 96 | 94 | CC(C)c1nc(SCc2ccccc2)c(C#N)c(=O)n1CC(=O)O | Reduction (Rattus norvegicus [8]): 38%
68 | 84 | 29 | N#Cc1c(-c2ccccc2)nc(-c2cccc3ccccc23)n(CC(=O)O)c1=O | 
91 | 93 | 72 | Cc1nc(NCC2CCCCC2)c(C#N)c(=O)n1CC(=O)O | 
88 | 92 | 79 | Cc1nc(-c2ccccc2)nc(OCC(=O)O)c1C#N | 
87 | 92 | 75 | CSc1nc(-c2ccccc2)nc(OCC(=O)O)c1C#N | Reduction (Rattus norvegicus [10]): 55%
88 | 90 | 81 | Cc1nc(N2CCC(Cc3ccccc3)CC2)c(C#N)c(=O)n1CC(=O)O | 
89 | 92 | 64 | Cc1nc(N2CCN(Cc3ccccc3)CC2)c(C#N)c(=O)n1CC(=O)O | 
76 | 79 | 53 | N#Cc1c(OCC(=O)O)nc(-c2cccc3ccccc23)nc1-c1ccccc1 | 
85 | 93 | 46 | Cc1nc(-c2cccc3ccccc23)nc(OCC(=O)O)c1C#N | 
71 | 82 | 22 | N#Cc1c(-c2ccccc2)nc(-c2cccc3c(Br)cccc23)n(CC(=O)O)c1=O | 
85 | 86 | 82 | CC(C)(C)c1nc(OCC(=O)O)c(C#N)c(SCc2ccccc2)n1 | Reduction (Rattus norvegicus [14]): 46%; Reduction (Rattus norvegicus [15]): 67%
84 | 86 | 74 | CSc1nc(C)n(CC(=O)O)c(=O)c1C#N | 
96 | 96 | 94 | CSc1nc(C(C)C)n(CC(=O)O)c(=O)c1C#N | 
18 | 53 |  | Cc1nc(NCc2cccnc2)cc(=O)n1CC(=O)O | 
90 | 88 | 30 | Cc1nc(NCc2cccnc2)c(C#N)c(=O)n1CC(=O)O | 
